Test results reported in ChEMBL document CHEMBL1147050, “Small-molecule agonists for the glucagon-like peptide 1 receptor” (Proc Natl Acad Sci U S A, 2007).
Activity calls are given as the source filed them. No cut-off for these calls is given here.

Experiments:
[1] = target: T1, Glucagon-like peptide 1 receptor (Homo sapiens, UniProt P43220); experiment: Agonist activity at human GLP1 receptor expressed in BHK cells assessed as cAMP accumulation; format: functional, cell-based
[2] = target: Glucagon receptor (Homo sapiens) (UniProt P47871); experiment: Agonist activity at human glucagon receptor expressed in BHK cells assessed as cAMP accumulation; format: functional, cell-based
[3] = target: T2, Gastric inhibitory polypeptide receptor (Homo sapiens) (UniProt P48546); experiment: Agonist activity at human GIP receptor expressed in BHK cells assessed as cAMP accumulation; format: functional, cell-based
T2 sequence (whole entry): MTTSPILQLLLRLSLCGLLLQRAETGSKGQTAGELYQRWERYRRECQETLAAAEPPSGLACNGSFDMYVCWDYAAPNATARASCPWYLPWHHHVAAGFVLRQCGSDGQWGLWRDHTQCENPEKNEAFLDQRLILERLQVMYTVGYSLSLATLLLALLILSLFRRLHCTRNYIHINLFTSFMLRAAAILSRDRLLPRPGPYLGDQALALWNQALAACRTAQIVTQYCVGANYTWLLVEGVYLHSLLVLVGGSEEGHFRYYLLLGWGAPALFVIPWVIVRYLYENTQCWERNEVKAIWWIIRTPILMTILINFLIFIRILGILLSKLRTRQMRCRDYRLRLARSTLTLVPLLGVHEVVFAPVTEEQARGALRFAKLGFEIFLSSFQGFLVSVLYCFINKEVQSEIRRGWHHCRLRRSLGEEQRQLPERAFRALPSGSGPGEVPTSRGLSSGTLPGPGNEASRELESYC

[4] = target: T1, Glucagon-like peptide 1 receptor; experiment: Increase in [125I]GLP1 binding to human GLP1 receptor expressed in BHK cells; format: cell-based
In short: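 BHK-cell plasma membranes expressing human GLP-1 receptor with 125I-GLP-1(7–36)amide tracer (50,000 cpm/well) in 25 mM Hepes, 0.1% BSA, pH 7.4; final DMSO 4.4%. Incubated 1 h at 37°C, then vacuum filtration and one wash. Nonspecific binding defined with 1 μM GLP-1; triplicates; curves fitted as one-site competition.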

[5] = target: T3, Glucagon-like peptide 2 receptor (Homo sapiens) (UniProt O95838); experiment: Agonist activity at human GLP2 receptor expressed in BHK cells assessed as cAMP accumulation; format: functional, cell-based
T3 sequence (whole entry): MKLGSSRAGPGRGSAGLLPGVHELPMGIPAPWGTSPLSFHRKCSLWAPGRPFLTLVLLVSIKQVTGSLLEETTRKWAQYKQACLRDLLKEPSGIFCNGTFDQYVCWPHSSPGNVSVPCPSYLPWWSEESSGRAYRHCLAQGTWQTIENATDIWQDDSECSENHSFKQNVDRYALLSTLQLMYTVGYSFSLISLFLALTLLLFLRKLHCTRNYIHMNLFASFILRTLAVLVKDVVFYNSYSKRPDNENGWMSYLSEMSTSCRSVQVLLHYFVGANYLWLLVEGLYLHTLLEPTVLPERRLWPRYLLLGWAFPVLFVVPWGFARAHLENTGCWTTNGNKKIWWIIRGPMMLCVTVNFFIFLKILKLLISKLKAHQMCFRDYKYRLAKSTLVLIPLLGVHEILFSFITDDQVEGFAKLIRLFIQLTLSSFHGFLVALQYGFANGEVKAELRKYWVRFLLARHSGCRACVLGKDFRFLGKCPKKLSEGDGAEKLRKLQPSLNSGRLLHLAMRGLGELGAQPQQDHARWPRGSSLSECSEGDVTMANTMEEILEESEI

Pancreas = experiment: Induction of 10 mM glucose-induced insulin release in Sprague-Dawley rat pancreas at 10 uM; format: functional, tissue-based
In short: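 Pancreas from male SD rats perfused at 37°C with oxygenated Krebs Ringer containing 0.25% BSA, 4% Dextran T-70 and 2 mM calcium, total flow 1.9 ml/min. Compound (final DMSO 0.25%) given at t = 20–40 min with 10 mM glucose; insulin release followed; two to three experiments, mean ± SD.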

Mus musculus [6] = species on record: Mus musculus; experiment: Induction of 3 mM glucose-induced insulin release in CD1 wild type mouse pancreatic islets at 1000 nM; format: functional
In short: (§1)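 Adult CD1 wild-type mouse islets were isolated by collagenase digestion, cultured overnight in RPMI 1640 with 10% newborn calf serum, and perifused the next day. Columns held 30 islets, run at 37 °C and 0.30 ml/min in pH 7.4 Hepes buffer with albumin. After 30 min basal perifusion at 3 mM glucose, glucose was 3 mM from 0–60 min, then 10 mM. Agent was present 10–70 min (final DMSO ≤0.1%). Three groups of 30 islets, mean ± SEM.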

Mus musculus [7] = species on record: Mus musculus; experiment: Induction of 10 mM glucose-induced insulin release in CD1 wild type mouse pancreatic islets at 100 nM; format: functional; in short: as §1
Mus musculus [8] = species on record: Mus musculus; experiment: Induction of 10 mM glucose-induced insulin release in CD1 GLP1 receptor knockout mouse pancreatic islets at 100 nM; format: functional
Mus musculus [9] = species on record: Mus musculus; experiment: Induction of 3 mM glucose-induced insulin release in CD1 wild type mouse pancreatic islets at 100 nM; format: functional; in short: as §1
Mus musculus [10] = species on record: Mus musculus; experiment: Induction of 10 mM glucose-induced insulin release in CD1 wild type mouse pancreatic islets at 1000 nM; format: functional
In short: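 Islets from adult CD1 mice isolated by collagenase and cultured overnight in RPMI 1640 with 10% newborn calf serum. Groups of 30 islets perifused at 37°C, 0.30 ml/min, in Hepes-bicarbonate buffer with albumin. Glucose 3 mM from 0–60 min, then 10 mM; compound added at 10 min and removed at 70 min. Final DMSO ≤0.1%. Three groups per condition.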

Mus musculus [11] = species on record: Mus musculus; experiment: Induction of 10 mM glucose-induced insulin release in CD1 GLP1 receptor knockout mouse pancreatic islets at 1000 nM; format: functional
In short: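 Islets came from CD1 GLP-1 receptor knockout mice, isolated by collagenase and cultured overnight, then perifused at 37 °C, 0.30 ml/min, 30 islets per column. After 30 min at 3 mM glucose, glucose was 3 mM from 0–30 min, then 10 mM. Agents were present 10–60 min, with DMSO ≤0.1% and a 10 μM imidazoline control. Three groups of 30 islets, mean ± SEM.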

T1 sequence (P43220 whole entry): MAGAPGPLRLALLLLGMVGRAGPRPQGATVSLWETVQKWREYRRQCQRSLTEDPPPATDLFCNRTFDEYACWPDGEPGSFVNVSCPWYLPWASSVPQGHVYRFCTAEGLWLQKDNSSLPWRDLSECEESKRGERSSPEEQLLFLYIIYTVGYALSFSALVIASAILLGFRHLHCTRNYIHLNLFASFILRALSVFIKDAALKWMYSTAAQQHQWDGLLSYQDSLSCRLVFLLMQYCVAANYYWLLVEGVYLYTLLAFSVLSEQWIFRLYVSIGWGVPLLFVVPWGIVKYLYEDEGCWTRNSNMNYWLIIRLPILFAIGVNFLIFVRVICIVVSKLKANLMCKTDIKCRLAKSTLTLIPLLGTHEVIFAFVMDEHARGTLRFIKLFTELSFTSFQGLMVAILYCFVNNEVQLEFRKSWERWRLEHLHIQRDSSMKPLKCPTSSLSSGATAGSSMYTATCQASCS
Sequence of Glucagon receptor (Homo sapiens) (P47871 whole entry): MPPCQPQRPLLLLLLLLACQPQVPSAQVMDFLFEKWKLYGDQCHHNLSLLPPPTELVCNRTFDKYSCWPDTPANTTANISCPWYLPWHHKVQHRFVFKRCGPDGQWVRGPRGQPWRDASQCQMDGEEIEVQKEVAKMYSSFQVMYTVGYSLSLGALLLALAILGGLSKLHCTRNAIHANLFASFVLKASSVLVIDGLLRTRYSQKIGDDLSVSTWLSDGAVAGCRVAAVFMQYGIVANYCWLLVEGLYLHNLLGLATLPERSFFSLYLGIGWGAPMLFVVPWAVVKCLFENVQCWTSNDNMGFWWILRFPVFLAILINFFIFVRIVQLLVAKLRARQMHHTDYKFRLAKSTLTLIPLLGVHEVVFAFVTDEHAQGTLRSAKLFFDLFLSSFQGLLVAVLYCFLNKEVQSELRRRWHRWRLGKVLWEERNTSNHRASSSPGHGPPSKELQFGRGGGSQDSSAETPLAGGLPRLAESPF

Row | EC50 [1] | Activity [2] | Activity [3] | Activity [4] | Activity [5] | Structure (SMILES) | Activity (Pancreas) | Activity (Mus musculus [6]) | Activity (Mus musculus [7]) | Activity (Mus musculus [8]) | Activity (Mus musculus [9]) | Activity (Mus musculus [10]) | Activity (Mus musculus [11])
1 | 1400 nM | inactive | inactive | Dose-dependent effect | inactive | Cc1cnc(Sc2nc3cc(Cl)c(Cl)cc3nc2C(F)(F)F)s1 |  |  |  |  |  |  | 
2 | 101 nM |  |  | Active |  | CC(C)(C)Nc1nc2cc(Cl)c(Cl)cc2nc1S(C)(=O)=O | Active | inactive | inactive | inactive | inactive | Active | inactive
3 |  |  |  |  |  | CC[C@H](C)[C@H](NC(=O)[C@H](Cc1ccccc1)NC(=O)[C@H](CCC(=O)O)NC(=O)[C@H](CCCCN)NC(=O)[C@H](C)NC(=O)[C@H](C)NC(=O)[C@H](CCC(N)=O)NC(=O)CNC(=O)[C@H](CCC(=O)O)NC(=O)[C@H](CC(C)C)NC(=O)[C@H](Cc1ccc(O)cc1)NC(=O)[C@H](CO)NC(=O)[C@H](CO)NC(=O)[C@@H](NC(=O)[C@H](CC(=O)O)NC(=O)[C@H](CO)NC(=O)[C@@H](NC(=O)[C@H](Cc1ccccc1)NC(=O)[C@@H](NC(=O)CNC(=O)[C@H](CCC(=O)O)NC(=O)[C@H](C)NC(=O)[C@@H](N)Cc1c[nH]cn1)[C@@H](C)O)[C@@H](C)O)C(C)C)C(=O)N[C@@H](C)C(=O)N[C@@H](Cc1c[nH]c2ccccc12)C(=O)N[C@@H](CC(C)C)C(=O)N[C@H](C(=O)N[C@@H](CCCCN)C(=O)NCC(=O)N[C@@H](CCCN=C(N)N)C(=O)NCC(=O)O)C(C)C |  | inactive | Active | inactive | inactive |  | inactive
